Laboratory results taken from ChEMBL document CHEMBL4715824, “Chemical Proteomic Characterization of a Covalent KRASG12C Inhibitor” (ACS Med Chem Lett, 2018).
Active and inactive are the calls of the source. The rule behind the calls is not given here.

Key:
[1] = molecular target: T1, Heme oxygenase 2 (Homo sapiens) (UniProt P30519); assay: (§1) Covalent binding affinity to HMOX2 at Cys282 residue in human NCI-H358 cells assessed as log2 H/L ratio at 10 uM pretreated for 3 hrs followed by N-(((6S,7R)-7-(4-chloro-3-fluorophenyl)-1,4-oxazepan-6-yl)methyl)-2-hydroxyacetamide treatment for 3 hrs by competitive TMT click chemistry pull-down experiment based LC-MS/MS analysis; format: cell-based; conditions: time 6.0 hrs
T1 sequence (whole entry): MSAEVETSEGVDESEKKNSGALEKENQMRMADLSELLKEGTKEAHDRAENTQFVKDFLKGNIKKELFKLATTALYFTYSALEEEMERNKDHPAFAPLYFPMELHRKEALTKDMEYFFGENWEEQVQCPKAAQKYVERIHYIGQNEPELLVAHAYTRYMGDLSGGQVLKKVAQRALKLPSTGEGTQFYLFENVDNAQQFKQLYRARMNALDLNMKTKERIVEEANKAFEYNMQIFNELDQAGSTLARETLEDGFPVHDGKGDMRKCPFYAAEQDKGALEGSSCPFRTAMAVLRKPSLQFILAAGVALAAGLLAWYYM
Outline: (§2)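 H358 cells were pretreated with DMSO (n = 3) or 10 μM compound for 3 h, then 2 μM alkyne probe was added for another 3 h. Cells were lysed, clicked onto azide-agarose resin, digested, TMT-labelled and pooled. The pool was fractionated by high-pH HPLC and each fraction run twice by 60 min low-pH nano LC-MS/MS. Readout was log2 compound/DMSO normalized reporter intensity, with a least-squares means test and FDR adjustment.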

[2] = system: GTPase KRas (Homo sapiens), P01116 [G12C]; assay: Covalent binding affinity to KRAS G12C mutant at Cys12 residue in human NCI-H358 cells assessed as reduction of log2 H/L ratio for tryptic peptide LVVVGACGVGK at 2 uM incubated for 4 hrs followed by cell lysis and subsequently labelled with light thiol probe N-((S)-18-iodo-11-isopropyl-10,13,17-trio …; format: cell-based
Reticulon-4 = molecular target: T2, Reticulon-4 (Homo sapiens, UniProt Q9NQC3); assay: (§3) Covalent binding affinity to RTN4 at Cys1101 residue in human NCI-H358 cells assessed as reduction of log2 H/L ratio for tryptic peptide […] incubated for 4 hrs followed by cell lysis and subsequently labelled with light thiol probe N-((S)-18-iodo-11-isopropyl-10,13,17-trioxo-3,6-dioxa-9,12,16-triazaoctadecyl)-6-((4R,5S)-5-methyl-2-oxoimidazolidin-4-yl)hexanamide and heavy thiol probe 4 for 1 hr under dark conditions followed by tryptic digestion for overnight and measured by discovery ABPP based nano LC-MS/MS analysis
T2 sequence (Q9NQC3 whole entry): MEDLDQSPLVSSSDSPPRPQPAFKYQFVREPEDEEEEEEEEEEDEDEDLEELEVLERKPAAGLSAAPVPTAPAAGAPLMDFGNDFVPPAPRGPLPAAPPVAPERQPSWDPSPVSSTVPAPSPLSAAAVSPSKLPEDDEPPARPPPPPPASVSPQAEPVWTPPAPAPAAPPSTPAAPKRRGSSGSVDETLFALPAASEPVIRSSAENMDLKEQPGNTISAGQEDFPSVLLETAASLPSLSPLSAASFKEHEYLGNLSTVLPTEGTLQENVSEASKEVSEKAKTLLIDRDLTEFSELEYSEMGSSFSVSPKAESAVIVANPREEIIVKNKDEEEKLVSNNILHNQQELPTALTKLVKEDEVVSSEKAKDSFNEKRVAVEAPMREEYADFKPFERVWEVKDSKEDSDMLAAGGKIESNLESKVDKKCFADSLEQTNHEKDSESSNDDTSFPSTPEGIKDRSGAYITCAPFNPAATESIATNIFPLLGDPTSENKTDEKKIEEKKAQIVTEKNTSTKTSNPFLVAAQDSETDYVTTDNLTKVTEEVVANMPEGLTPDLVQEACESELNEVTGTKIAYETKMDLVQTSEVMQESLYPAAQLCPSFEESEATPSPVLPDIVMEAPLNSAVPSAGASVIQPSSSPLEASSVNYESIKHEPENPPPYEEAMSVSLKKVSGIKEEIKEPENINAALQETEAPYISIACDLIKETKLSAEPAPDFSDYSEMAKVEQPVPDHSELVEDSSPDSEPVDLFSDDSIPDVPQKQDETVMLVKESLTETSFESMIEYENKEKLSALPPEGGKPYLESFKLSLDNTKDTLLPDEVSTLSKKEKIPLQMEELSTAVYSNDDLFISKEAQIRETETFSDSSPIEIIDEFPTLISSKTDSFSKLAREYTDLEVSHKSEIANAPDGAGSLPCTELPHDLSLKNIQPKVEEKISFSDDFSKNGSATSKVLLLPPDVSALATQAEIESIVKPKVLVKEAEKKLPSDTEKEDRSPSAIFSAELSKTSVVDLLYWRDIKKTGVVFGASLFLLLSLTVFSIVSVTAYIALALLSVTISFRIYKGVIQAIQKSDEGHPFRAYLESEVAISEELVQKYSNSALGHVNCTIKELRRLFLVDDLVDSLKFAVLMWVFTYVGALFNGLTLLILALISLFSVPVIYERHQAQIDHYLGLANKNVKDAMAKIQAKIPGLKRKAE
Outline: (§4)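 H358 cells were treated 4 h with DMSO, 0.08, 0.4, 2 or 10 μM, each paired with DMSO control cells, in biological duplicate. After lysis and denaturation, treated lysate took heavy thiol probe and control lysate took light probe. Lysates were combined equally, and probe-labelled tryptic peptides were streptavidin-enriched. Peptides were run twice by 180 min data-dependent nano LC-MS/MS. Hits needed log2 H/L below −0.776 (3σ) plus a dose-dependent decrease.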

[3] = molecular target: T3, Reticulon-4 (Homo sapiens) (UniProt Q9NQC3); assay: as §1, with “RTN4” for “HMOX2”, “Cys1101” for “Cys282”; format: cell-based; conditions: time 6.0 hrs; outline: as §2
T3 sequence (whole entry): T2 sequence (Q9NQC3 whole entry)

NCI-H358 = assay: Antiproliferative activity against human NCI-H358 cells harboring KRAS G12C mutant assessed as reduction in cell viability; format: functional, cell-based
[4] = molecular target: T4, Retinaldehyde dehydrogenase 3 (Homo sapiens) (UniProt P47895); assay: as §1, with “ALDH1A3” for “HMOX2”, “Cys52” for “Cys282”; format: cell-based; conditions: time 6.0 hrs; outline: as §2
T4 sequence (whole entry): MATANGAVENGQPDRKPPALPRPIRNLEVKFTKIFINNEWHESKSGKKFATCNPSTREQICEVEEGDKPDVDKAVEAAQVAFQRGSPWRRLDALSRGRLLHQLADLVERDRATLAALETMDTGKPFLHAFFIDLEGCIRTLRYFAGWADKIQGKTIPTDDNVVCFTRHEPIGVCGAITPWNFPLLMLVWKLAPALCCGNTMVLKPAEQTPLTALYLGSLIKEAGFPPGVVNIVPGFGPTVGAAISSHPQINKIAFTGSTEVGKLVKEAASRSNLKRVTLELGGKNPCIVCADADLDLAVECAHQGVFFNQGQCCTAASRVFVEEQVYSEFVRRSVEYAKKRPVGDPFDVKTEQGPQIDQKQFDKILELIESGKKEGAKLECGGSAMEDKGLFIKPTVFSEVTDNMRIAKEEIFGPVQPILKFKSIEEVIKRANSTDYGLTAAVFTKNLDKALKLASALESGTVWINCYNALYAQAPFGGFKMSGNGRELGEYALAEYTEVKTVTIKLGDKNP

[5] = molecular target: T5, Synaptic vesicle membrane protein VAT-1 homolog (Homo sapiens) (UniProt Q99536); assay: as §1, with “VAT1” for “HMOX2”, “Cys86” for “Cys282”; format: cell-based; conditions: time 6.0 hrs; outline: as §2
T5 sequence (whole entry): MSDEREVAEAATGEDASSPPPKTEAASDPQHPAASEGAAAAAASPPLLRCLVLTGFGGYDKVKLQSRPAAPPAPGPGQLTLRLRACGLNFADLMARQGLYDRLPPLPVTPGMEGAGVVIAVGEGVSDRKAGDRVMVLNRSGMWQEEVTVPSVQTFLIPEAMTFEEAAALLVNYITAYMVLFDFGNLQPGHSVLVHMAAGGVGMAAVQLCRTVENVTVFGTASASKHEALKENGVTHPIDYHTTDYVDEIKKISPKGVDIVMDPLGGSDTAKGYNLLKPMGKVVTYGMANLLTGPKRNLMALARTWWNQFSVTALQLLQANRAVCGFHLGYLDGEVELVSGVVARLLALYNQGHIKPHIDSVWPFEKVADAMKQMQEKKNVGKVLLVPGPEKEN

Quinone oxidoreductase = molecular target: T6, Quinone oxidoreductase (Homo sapiens, UniProt Q08257); assay: as §3, with “CRYZ” for “RTN4”, “Cys45” for “Cys1101”; outline: as §4
T6 sequence (Q08257 whole entry): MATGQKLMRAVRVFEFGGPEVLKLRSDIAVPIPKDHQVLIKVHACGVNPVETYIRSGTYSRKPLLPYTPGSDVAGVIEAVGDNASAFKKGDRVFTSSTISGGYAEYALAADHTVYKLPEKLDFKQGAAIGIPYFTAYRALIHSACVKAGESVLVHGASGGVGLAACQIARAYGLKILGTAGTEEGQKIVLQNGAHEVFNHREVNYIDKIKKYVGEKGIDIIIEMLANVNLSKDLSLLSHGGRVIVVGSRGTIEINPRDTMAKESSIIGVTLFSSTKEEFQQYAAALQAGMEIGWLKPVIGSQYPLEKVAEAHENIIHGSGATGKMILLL

NCI-H2030 = assay: Antiproliferative activity against human NCI-H2030 cells harboring KRAS G12C mutant assessed as reduction in cell viability; format: functional, cell-based
GTPase KRas = GTPase KRas (Homo sapiens, UniProt P01116, G12C); assay: as §3, with “KRAS G12C mutant” for “RTN4”, “Cys12” for “Cys1101”, “by” for “by discovery”, “ABPP target occupancy” for “ABPP”, “UHPLC Q-SIM MS” for “nano LC-MS/MS”
Outline: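 Target occupancy: H358 cells were treated 4 h with DMSO, 0.08, 0.4, 2 or 10 μM, each paired with DMSO controls, in duplicate. Lysates were labelled heavy (treated) or light (control) with thiol probe, combined, trypsinized and streptavidin-enriched. The LVVVGAC*GVGK peptide pair was measured by UHPLC Q-SIM, with AUC H/L as occupancy. Each point averaged four MS injections, and IC50 came from the concentration-response curve.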

[6] = system: GTPase KRas (Homo sapiens), P01116 [G12C]; assay: as §1, with “KRAS G12C mutant” for “HMOX2”, “Cys12” for “Cys282”; format: cell-based; conditions: time 6.0 hrs; outline: as §2
[7] = molecular target: Fatty acid-binding protein 5 (Homo sapiens) (UniProt Q01469); assay: as §1, with “FABP5” for “HMOX2”, “Cys67” for “Cys282”; format: cell-based; conditions: time 6.0 hrs; outline: as §2

C=CC(=O)N1CCN(c2ncnc3c(F)c(-c4c(O)cccc4F)c(Cl)cc23)CC1
Ratio [1]: -0.3 | Activity [2]: Active | IC50 (Reticulon-4): 14600 nM | Ratio [3]: -0.4 | IC50 (NCI-H358): 640 nM | Ratio [4]: -1.1 | Ratio [5]: -0.6 | IC50 (Quinone oxidoreductase): 8440 nM | IC50 (NCI-H2030): 160 nM | IC50 (GTPase KRas): 1800 nM | Ratio [6]: -1.8 | Ratio [7]: -1.3
